Results reported in ChEMBL document CHEMBL1773060, “Two-step synthesis of novel, bioactive derivatives of the ubiquitous cofactor nicotinamide adenine dinucleotide (NAD)” (J Med Chem, 2011).

Columns and labels:
[1] = molecular target: T1, NAD-dependent protein deacetylase sirtuin-1 (Homo sapiens, UniProt Q96EB6); assay: Inhibition of human recombinant GST-tagged SIRT1 after 4 hrs by homogeneous fluorescent deacetylase assay
T1 sequence (Q96EB6 whole entry): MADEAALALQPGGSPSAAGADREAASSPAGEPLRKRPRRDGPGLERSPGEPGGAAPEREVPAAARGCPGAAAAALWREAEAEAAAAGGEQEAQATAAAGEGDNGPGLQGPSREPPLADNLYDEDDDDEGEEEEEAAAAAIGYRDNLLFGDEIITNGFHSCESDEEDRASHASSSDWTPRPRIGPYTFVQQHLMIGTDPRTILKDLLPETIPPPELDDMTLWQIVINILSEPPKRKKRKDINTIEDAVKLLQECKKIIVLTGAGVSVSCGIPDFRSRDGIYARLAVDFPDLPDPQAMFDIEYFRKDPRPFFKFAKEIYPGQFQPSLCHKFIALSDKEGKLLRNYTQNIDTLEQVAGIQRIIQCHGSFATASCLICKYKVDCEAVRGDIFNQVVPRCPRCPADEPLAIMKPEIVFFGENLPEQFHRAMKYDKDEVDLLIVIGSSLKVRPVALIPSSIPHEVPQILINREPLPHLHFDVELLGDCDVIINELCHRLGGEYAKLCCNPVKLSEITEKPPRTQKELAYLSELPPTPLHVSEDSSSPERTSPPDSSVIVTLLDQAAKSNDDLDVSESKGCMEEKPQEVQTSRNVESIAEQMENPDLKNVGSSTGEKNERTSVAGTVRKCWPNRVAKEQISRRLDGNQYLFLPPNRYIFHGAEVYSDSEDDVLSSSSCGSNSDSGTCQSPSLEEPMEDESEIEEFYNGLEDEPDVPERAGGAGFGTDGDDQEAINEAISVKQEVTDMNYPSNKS
Procedure, shortened: (§1)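 Recombinant enzyme incubated with Z-(Ac)Lys-AMC (10.5 μM), NAD (500 μM) and inhibitor added from DMSO stock, 4 h at 37 °C. Enzyme amount set for 10–30% substrate conversion without inhibitor. Trypsin (1 mg/mL) plus nicotinamide (8 mM) added, 20 min at 37 °C. Fluorescence read at ex 390/em 460 nm. Inhibition calculated from remaining substrate versus no-inhibitor control. Run at least in duplicate.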

[2] = molecular target: T2, NAD-dependent protein deacetylase sirtuin-2 (Homo sapiens, UniProt Q8IXJ6); assay: Inhibition of human recombinant N-terminally His6-tagged SIRT2 after 4 hrs by homogeneous fluorescent deacetylase assay; procedure, shortened: as §1
T2 sequence (Q8IXJ6 whole entry): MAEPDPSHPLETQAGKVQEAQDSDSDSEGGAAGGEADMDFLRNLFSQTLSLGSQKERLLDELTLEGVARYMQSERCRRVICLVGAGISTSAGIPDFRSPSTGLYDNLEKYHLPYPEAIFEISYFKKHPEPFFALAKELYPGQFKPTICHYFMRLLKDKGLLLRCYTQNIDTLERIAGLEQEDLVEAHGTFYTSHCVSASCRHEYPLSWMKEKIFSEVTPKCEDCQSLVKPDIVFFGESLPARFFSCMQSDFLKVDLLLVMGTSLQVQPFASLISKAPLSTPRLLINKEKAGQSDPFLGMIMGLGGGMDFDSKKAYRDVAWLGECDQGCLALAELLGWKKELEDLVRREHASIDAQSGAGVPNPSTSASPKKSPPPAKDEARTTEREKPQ

Structure (SMILES)	IC50 [1] [µM]	IC50 [2] [µM]
Nc1ncnc2c1nc(-c1ccccc1)n2[C@@H]1O[C@H](COP(=O)(O)O)[C@@H](O)[C@H]1O	31	29
NC(=O)c1ccc[n+]([C@@H]2O[C@H](COP(=O)([O-])OP(=O)(O)OC[C@H]3O[C@@H](n4c(Br)nc5c(N)ncnc54)[C@H](O)[C@@H]3O)[C@@H](O)[C@H]2O)c1	–	28
NC(=O)c1ccc[n+]([C@@H]2O[C@H](COP(=O)([O-])OP(=O)(O)OC[C@H]3O[C@@H](n4c(-c5ccccc5)nc5c(N)ncnc54)[C@H](O)[C@@H]3O)[C@@H](O)[C@H]2O)c1	–	123
NC(=O)c1ccc[n+]([C@@H]2O[C@H](COP(=O)([O-])OP(=O)(O)OC[C@H]3O[C@@H](n4c(-c5ccc(Cl)cc5)nc5c(N)ncnc54)[C@H](O)[C@@H]3O)[C@@H](O)[C@H]2O)c1	–	35
COc1ccc(-c2nc3c(N)ncnc3n2[C@@H]2O[C@H](COP(=O)(O)OP(=O)([O-])OC[C@H]3O[C@@H]([n+]4cccc(C(N)=O)c4)[C@H](O)[C@@H]3O)[C@@H](O)[C@H]2O)cc1	–	43
Cc1ccc(-c2nc3c(N)ncnc3n2[C@@H]2O[C@H](COP(=O)(O)OP(=O)([O-])OC[C@H]3O[C@@H]([n+]4cccc(C(N)=O)c4)[C@H](O)[C@@H]3O)[C@@H](O)[C@H]2O)cc1	–	52
